Drug metabolism, Retention_time and half-life data for 17 compounds are collected here from ChEMBL document CHEMBL3525921, “Metabolic pathways of inhaled glucocorticoids by the CYP3A enzymes” (Drug Metab Dispos, 2013).

Type in all cases: ADME
One series concerns the target Cytochrome P450 3A7 (Homo sapiens, UniProt P24462). Briefly: Drug level of the compound assessed as recombinant CYP3A7 (unknown origin)-mediated metabolite formation treated with budesonide by MS/MS analysis. Particulars: recombinant enzyme. A digest of the protocol:
(§1)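 Metabolite profiling used 50 pmol recombinant P450 (with reductase and cytochrome b5) and 100 μM substrate in 30 mM potassium phosphate (pH 7.4). Reactions were started with 1.3 mM NADPH at 37°C, with no-NADPH negative controls. They were stopped with cold acetonitrile, deproteinized by centrifugation, and metabolites were extracted on C-18 cartridges for MS analysis.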

The target of a further series is Cytochrome P450 3A5 (Homo sapiens, UniProt P20815). Briefly: Drug level of the compound assessed as recombinant CYP3A5 (unknown origin)-mediated metabolite formation treated with budesonide by MS/MS analysis. As to conditions: recombinant enzyme. In a few lines: as §1
Cytochrome P450 3A5, sequence (P20815 whole entry): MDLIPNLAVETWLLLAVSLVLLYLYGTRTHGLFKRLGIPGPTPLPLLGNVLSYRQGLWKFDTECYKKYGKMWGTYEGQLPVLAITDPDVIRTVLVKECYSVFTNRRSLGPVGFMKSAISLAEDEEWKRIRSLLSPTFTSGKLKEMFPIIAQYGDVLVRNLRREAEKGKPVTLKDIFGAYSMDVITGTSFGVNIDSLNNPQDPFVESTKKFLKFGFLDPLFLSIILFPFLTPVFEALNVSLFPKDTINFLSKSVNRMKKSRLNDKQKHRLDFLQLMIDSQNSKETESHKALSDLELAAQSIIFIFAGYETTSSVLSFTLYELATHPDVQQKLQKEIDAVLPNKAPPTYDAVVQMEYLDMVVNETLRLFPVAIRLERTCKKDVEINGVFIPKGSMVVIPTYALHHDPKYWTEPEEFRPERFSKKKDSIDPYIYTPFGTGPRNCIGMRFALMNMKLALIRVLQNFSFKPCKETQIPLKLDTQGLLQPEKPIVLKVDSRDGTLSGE
The target of series [1] is T1, Cytochrome P450 3A4 (Homo sapiens, UniProt P08684). Briefly: Drug level of the compound assessed as recombinant CYP3A4 (unknown origin)-mediated metabolite formation treated with budesonide by MS/MS analysis. As to conditions: recombinant enzyme. In a few lines:
as §1

The target of series [2] is T1, Cytochrome P450 3A4. Briefly: Drug metabolism assessed as recombinant CYP3A4 (unknown origin)-mediated 6beta-hydroxy, 21-carboxy triamcinolone acetonide metabolite retention time by MS/MS analysis. As to conditions: recombinant enzyme. A digest of the protocol:
as §1

Series [3] concerns the target T1, Cytochrome P450 3A4. Briefly: Drug level of the compound assessed as recombinant CYP3A4 (unknown origin)-mediated metabolite formation treated with triamcinolone acetonide by MS/MS analysis. Particulars: recombinant enzyme. In a few lines: as §1
Series [4] addresses T1, Cytochrome P450 3A4. Briefly: Drug level of the compound assessed as recombinant CYP3A4 (unknown origin)-mediated metabolite formation treated with flunisolide by MS/MS analysis. Particulars: recombinant enzyme. A digest of the protocol:
as §1

For series [5], the target named is T1, Cytochrome P450 3A4. Briefly: Drug metabolism assessed as recombinant CYP3A4 (unknown origin)-mediated delta6-flunisolide metabolite retention time by MS/MS analysis. As to conditions: recombinant enzyme. In a few lines: as §1
For series [6], the target named is T1, Cytochrome P450 3A4. Briefly: Drug metabolism assessed as recombinant CYP3A4 (unknown origin)-mediated 21-carboxy flunisolide metabolite retention time by MS/MS analysis. Particulars: recombinant enzyme. In a few lines:
as §1

The target of series [7] is T1, Cytochrome P450 3A4. Briefly: Drug metabolism assessed as recombinant CYP3A4 (unknown origin)-mediated 21-carboxy triamcinolone acetonide metabolite retention time by MS/MS analysis. Particulars: recombinant enzyme. In a few lines:
as §1

The target of series [8] is T1, Cytochrome P450 3A4. Briefly: Drug metabolism assessed as recombinant CYP3A4 (unknown origin)-mediated 21-nortriamcincolone acetonide metabolite retention time by MS/MS analysis. Particulars: recombinant enzyme. A digest of the protocol:
as §1

Series [9] has as its target T1, Cytochrome P450 3A4. Briefly: Drug metabolism assessed as recombinant CYP3A4 (unknown origin)-mediated delta6-triamcinolone acetonide metabolite retention time by MS/MS analysis. As to conditions: recombinant enzyme. A digest of the protocol: as §1
In series [10] the target is T1, Cytochrome P450 3A4. Briefly: Drug metabolism assessed as recombinant CYP3A4 (unknown origin)-mediated 17beta-carboxy fluticasone propionate metabolite retention time by MS/MS analysis. Particulars: recombinant enzyme. In a few lines:
as §1

Series [11] addresses T1, Cytochrome P450 3A4. Briefly: Drug level of the compound assessed as recombinant CYP3A4 (unknown origin)-mediated metabolite formation treated with fluticasone propionate by MS/MS analysis. Particulars: recombinant enzyme. In a few lines:
as §1

Series [12] has as its target T1, Cytochrome P450 3A4. Briefly: Drug metabolism assessed as recombinant CYP3A4 (unknown origin)-mediated 6beta-hydroxy triamcinolone acetonide metabolite retention time by MS/MS analysis. As to conditions: recombinant enzyme. A digest of the protocol:
as §1

The target of series [13] is T1, Cytochrome P450 3A4. Briefly: Drug metabolism assessed as recombinant CYP3A4 (unknown origin)-mediated 16alpha-hydroxy prednisolone metabolite formation by MS/MS analysis. Particulars: recombinant enzyme.
The target of a further series is CYP3A4 (Homo sapiens, UniProt P08684). Briefly: Activity at recombinant CYP3A4 (unknown origin) assessed as half life at 1 uM by LC-MS analysis. A digest of the protocol: (§2)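 Recombinant P450 co-expressing P450 reductase and cytochrome b5, 10 pmol, with 1 μM substrate in 30 mM potassium phosphate (pH 7.4). Started with 1.3 mM NADPH at 37°C; no-NADPH negative controls. Samples at 0–20 min were quenched in cold acetonitrile with prednisolone internal standard and run by LC/MS, in triplicate. Parent/IS ratio vs time fitted to one-phase exponential decay; t1/2 = 0.69/kobs.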
CYP3A4, sequence (P08684 whole entry): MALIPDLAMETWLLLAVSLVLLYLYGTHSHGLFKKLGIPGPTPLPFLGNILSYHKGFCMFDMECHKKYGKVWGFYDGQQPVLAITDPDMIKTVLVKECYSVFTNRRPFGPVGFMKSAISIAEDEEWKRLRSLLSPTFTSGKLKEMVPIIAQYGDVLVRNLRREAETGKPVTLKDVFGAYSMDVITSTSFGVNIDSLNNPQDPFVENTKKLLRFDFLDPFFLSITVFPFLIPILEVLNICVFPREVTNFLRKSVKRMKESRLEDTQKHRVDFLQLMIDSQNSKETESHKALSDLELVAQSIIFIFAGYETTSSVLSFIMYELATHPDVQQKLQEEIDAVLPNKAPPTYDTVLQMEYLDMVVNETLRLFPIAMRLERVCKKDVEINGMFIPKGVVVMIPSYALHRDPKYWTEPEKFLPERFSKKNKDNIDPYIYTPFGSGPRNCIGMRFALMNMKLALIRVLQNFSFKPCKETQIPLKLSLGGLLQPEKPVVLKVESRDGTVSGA

Series [14] has as its target T1, Cytochrome P450 3A4. Briefly: Drug metabolism assessed as recombinant CYP3A4 (unknown origin)-mediated 6beta-hydroxy budesonide metabolite formation by MS/MS analysis. Particulars: recombinant enzyme. In a few lines: as §1
Series [15] concerns the target T1, Cytochrome P450 3A4. Briefly: Drug metabolism assessed as recombinant CYP3A4 (unknown origin)-mediated delta6-budesonide metabolite formation by MS/MS analysis. As to conditions: recombinant enzyme. In a few lines: as §1
Series [16] deals with T1, Cytochrome P450 3A4. Briefly: Drug metabolism assessed as recombinant CYP3A4 (unknown origin)-mediated 23-hydroxy budesonide metabolite formation by MS/MS analysis. Particulars: recombinant enzyme. In a few lines:
as §1

In another series the target is CYP3A5 (Homo sapiens, UniProt P20815). Briefly: Activity at recombinant CYP3A5 (unknown origin) assessed as half life at 1 uM by LC-MS analysis. A digest of the protocol:
as §2

The target of series [17] is T1, Cytochrome P450 3A4. Briefly: Drug metabolism assessed as recombinant CYP3A4 (unknown origin)-mediated 16alpha-hydroxy prednisolone metabolite formation by MS/MS analysis in presence of esterase inhibitor. As to conditions: recombinant enzyme.
For a further series, the target named is CYP3A7 (Homo sapiens, UniProt P24462). Briefly: Activity at recombinant CYP3A7 (unknown origin) assessed as half life at 1 uM by LC-MS analysis. A digest of the protocol:
as §2

Series [18] addresses T1, Cytochrome P450 3A4. Briefly: Drug metabolism assessed as recombinant CYP3A4 (unknown origin)-mediated keto-flunisolide metabolite retention time by MS/MS analysis. Particulars: recombinant enzyme. In a few lines:
as §1

Cytochrome P450 3A7, sequence (P24462 whole entry): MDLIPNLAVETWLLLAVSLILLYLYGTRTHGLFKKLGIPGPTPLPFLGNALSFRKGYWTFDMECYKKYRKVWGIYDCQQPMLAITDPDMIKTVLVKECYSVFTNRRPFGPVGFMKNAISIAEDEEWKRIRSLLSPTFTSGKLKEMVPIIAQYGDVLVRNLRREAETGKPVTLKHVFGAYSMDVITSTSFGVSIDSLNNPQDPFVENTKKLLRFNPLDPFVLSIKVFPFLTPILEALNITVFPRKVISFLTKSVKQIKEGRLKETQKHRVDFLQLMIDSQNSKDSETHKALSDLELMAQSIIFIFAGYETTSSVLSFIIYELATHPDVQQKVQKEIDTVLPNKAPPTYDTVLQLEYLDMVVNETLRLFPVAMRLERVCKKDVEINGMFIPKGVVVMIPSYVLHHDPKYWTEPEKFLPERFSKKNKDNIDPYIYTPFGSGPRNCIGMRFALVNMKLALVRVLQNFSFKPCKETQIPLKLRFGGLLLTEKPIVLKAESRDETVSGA
CYP3A7, sequence (P24462 whole entry): as above
T1 sequence (P08684 whole entry): as the sequence (P08684 whole entry) above
CYP3A5, sequence (P20815 whole entry): as the sequence (P20815 whole entry) above

As to `CCC(O)C1O[C@@H]2C[C@H]3[C@@H]4CCC5=CC(=O)C=C[C@]5(C)[C@H]4[C@@H](O)C[C@]3(C)[C@]2(C(=O)CO)O1` (stereo not given in full), the Drug metabolism result at Cytochrome P450 3A7, on Cytochrome P450 3A5 and on Cytochrome P450 3A4 [1] was “metabolite_detected” each time.

Consider `CC1(C)O[C@@H]2C[C@H]3[C@@H]4C[C@@H](O)C5=CC(=O)C=C[C@]5(C)[C@@]4(F)[C@@H](O)C[C@]3(C)[C@]2(C(=O)C(=O)O)O1`, for which the Retention_time at Cytochrome P450 3A4 [2] is 16.4 min. Further, the Drug metabolism result at Cytochrome P450 3A4 [3] is “metabolite_detected”.

Take `CC1(C)O[C@@H]2C[C@H]3[C@@H]4C=C(F)C5=CC(=O)C=C[C@]5(C)[C@H]4[C@@H](O)C[C@]3(C)[C@]2(C(=O)CO)O1`: at Cytochrome P450 3A4 [4], the Drug metabolism result is recorded as “metabolite_detected”. The Retention_time at Cytochrome P450 3A4 [5] turned out to be 20.6 min.

For the compound `CC1(C)O[C@@H]2C[C@H]3[C@@H]4CC(=O)C5=CC(=O)C=C[C@]5(C)[C@H]4[C@@H](O)C[C@]3(C)[C@]2(C(=O)CO)O1`, the Drug metabolism entry on Cytochrome P450 3A4 [4] was “metabolite_detected”.

Take `CC1(C)O[C@@H]2C[C@H]3[C@@H]4C[C@H](F)C5=CC(=O)C=C[C@]5(C)[C@H]4[C@@H](O)C[C@]3(C)[C@]2(C(=O)C(=O)O)O1`: on Cytochrome P450 3A4 [6], the Retention_time is on record as 23.1 min. Moreover, the Drug metabolism entry on Cytochrome P450 3A4 [4] was “metabolite_detected”.

As to `CC1(C)O[C@@H]2C[C@H]3[C@@H]4CCC5=CC(=O)C=C[C@]5(C)[C@@]4(F)[C@@H](O)C[C@]3(C)[C@]2(C(=O)C(=O)O)O1`, at Cytochrome P450 3A4 [3], the Drug metabolism entry is listed as “metabolite_detected”. Also, the Retention_time on Cytochrome P450 3A4 [7] was 23.7 min.

For `CC1(C)O[C@@H]2C[C@H]3[C@@H]4CCC5=CC(=O)C=C[C@]5(C)[C@@]4(F)[C@@H](O)C[C@]3(C)[C@]2(C(=O)O)O1`, at Cytochrome P450 3A4 [3], the Drug metabolism result was “metabolite_detected”. Further, the Retention_time on Cytochrome P450 3A4 [8] was 18.9 min.

As to `CC1(C)O[C@@H]2C[C@H]3[C@@H]4C=CC5=CC(=O)C=C[C@]5(C)[C@@]4(F)[C@@H](O)C[C@]3(C)[C@]2(C(=O)CO)O1`, the Drug metabolism result on Cytochrome P450 3A4 [3] is recorded as “metabolite_detected”. At Cytochrome P450 3A4 [9], the Retention_time is recorded as 19.1 min.

With `CCC(=O)O[C@]1(C(=O)O)[C@H](C)C[C@H]2[C@@H]3C[C@H](F)C4=CC(=O)C=C[C@]4(C)[C@@]3(F)[C@@H](O)C[C@@]21C`, the Retention_time on Cytochrome P450 3A4 [10] amounted to 19.7 min. In addition, the Drug metabolism result on Cytochrome P450 3A4 [11] is listed as “metabolite_detected”.

For the compound `C[C@]12C=CC(=O)C=C1CC[C@@H]1[C@@H]2[C@@H](O)C[C@@]2(C)[C@H]1C[C@@H](O)[C@]2(O)C(=O)CO`, the Drug metabolism result at Cytochrome P450 3A7, on Cytochrome P450 3A5 and at Cytochrome P450 3A4 [1] was “metabolite_detected” each time.

For `CC1(C)O[C@@H]2C[C@H]3[C@@H]4C[C@@H](O)C5=CC(=O)C=C[C@]5(C)[C@@]4(F)[C@@H](O)C[C@]3(C)[C@]2(C(=O)CO)O1`, on Cytochrome P450 3A4 [12], the Retention_time is 14.9 min. Further, the Drug metabolism result at Cytochrome P450 3A4 [3] was “metabolite_detected”.

For `CCCC1O[C@@H]2C[C@H]3[C@@H]4C=CC5=CC(=O)C=C[C@]5(C)[C@H]4[C@@H](O)C[C@]3(C)[C@]2(C(=O)CO)O1` (stereo not given in full), the Drug metabolism entry at Cytochrome P450 3A7, on Cytochrome P450 3A5 and at Cytochrome P450 3A4 [1] was “metabolite_detected” each time.

In the case of `CCCC1O[C@@H]2C[C@H]3[C@@H]4C[C@@H](O)C5=CC(=O)C=C[C@]5(C)[C@H]4[C@@H](O)C[C@]3(C)[C@]2(C(=O)CO)O1` (stereo not given in full), the Drug metabolism entry at Cytochrome P450 3A7, at Cytochrome P450 3A5 and on Cytochrome P450 3A4 [1] was “metabolite_detected” in each case.

`CCCC1O[C@@H]2C[C@H]3[C@@H]4CCC5=CC(=O)C=C[C@]5(C)[C@H]4[C@@H](O)C[C@]3(C)[C@]2(C(=O)CO)O1` (stereo not given in full) [BUDESONIDE]: the Drug metabolism result on Cytochrome P450 3A4 [13] is listed as “metabolite_detected”; at Cytochrome P450 3A4 [14] it was “metabolite_detected”; at Cytochrome P450 3A4 [15], “metabolite_detected”; at Cytochrome P450 3A4 [16], “metabolite_detected”; at Cytochrome P450 3A4 [17], “metabolite_not_detected”. Further, the half-life at 1 µM on CYP3A4 was 11 min; on CYP3A5 it was 40 min; on CYP3A7, 71 min.

For `CC1(C)O[C@@H]2C[C@H]3[C@@H]4C[C@H](F)C5=CC(=O)C=C[C@]5(C)[C@H]4[C@@H](O)C[C@]3(C)[C@]2(C(=O)CO)O1` [FLUNISOLIDE], the Retention_time at Cytochrome P450 3A4 [18] is reported as 15.8 min. Further, on CYP3A4, the half-life at 1 µM stood at 16 min.

As for `CCC(=O)O[C@]1(C(=O)SCF)[C@H](C)C[C@H]2[C@@H]3C[C@H](F)C4=CC(=O)C=C[C@]4(C)[C@@]3(F)[C@@H](O)C[C@@]21C` [FLUTICASONE PROPIONATE], the half-life at 1 µM at CYP3A4 is 0.86 min; at CYP3A5 it was 16 min; at CYP3A7, 58 min.

As for `CC1(C)O[C@@H]2C[C@H]3[C@@H]4CCC5=CC(=O)C=C[C@]5(C)[C@@]4(F)[C@@H](O)C[C@]3(C)[C@]2(C(=O)CO)O1` [TRIAMCINOLONE ACETONIDE], the half-life at 1 µM was 12 min on CYP3A4, 130 min on CYP3A5 and 213 min on CYP3A7.
